Paper PMC8790780 (Chemistry (Weinheim an der Bergstrasse, Germany), 2021)

Legend:
Hsp90β = Hsp90β (Homo sapiens, UniProt P08238); experiment: Fluorescence polarization; type: binding; details: for binding affinity for Hsp90β (in words): FP assay, SAR discussion; for Selectivity: Hsp90β versus Hsp90α, from FP IC50 values
Hsp90α = Hsp90α (Homo sapiens, UniProt P07900); experiment: Fluorescence polarization; type: binding; details: for binding affinity for Hsp90α (in words): FP assay, SAR discussion
NCI-H1299 cells = experiment: Cell viability assay; type: cell-based; details: Homo sapiens, NCI-H1299, 72 h, read-out: NCI—H1299 [IC50 in μM]
HT29 cells = experiment: Cell viability assay; type: cell-based; details: Homo sapiens, HT-29, 72 h, read-out: HT29 [IC50 in μM]
[1] = tested on: Hsp90 client proteins in HT-29 cell line; experiment: Western blot analysis of client proteins in HT-29 cell lysates; type: cell-based, human; details: HT-29, 24 h, 5-50 μM
How it was run: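 HT29 cells grown in RPMI with 10% FBS and 1% Pen-Strep. At ~70% confluence they were treated for 24 h with test compound (5, 10, 20, 30, 40, 50 μM) or GDA 500 nM. Cells were lysed in RIPA with protease/phosphatase inhibitors and spun 12,000g for 25 min at 4°C. BCA-normalized protein was run on 10% SDS-PAGE, transferred to PVDF, and detected with specific antibodies, HRP secondary and chemiluminescence.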

Hsp90β, sequence (P08238 whole entry): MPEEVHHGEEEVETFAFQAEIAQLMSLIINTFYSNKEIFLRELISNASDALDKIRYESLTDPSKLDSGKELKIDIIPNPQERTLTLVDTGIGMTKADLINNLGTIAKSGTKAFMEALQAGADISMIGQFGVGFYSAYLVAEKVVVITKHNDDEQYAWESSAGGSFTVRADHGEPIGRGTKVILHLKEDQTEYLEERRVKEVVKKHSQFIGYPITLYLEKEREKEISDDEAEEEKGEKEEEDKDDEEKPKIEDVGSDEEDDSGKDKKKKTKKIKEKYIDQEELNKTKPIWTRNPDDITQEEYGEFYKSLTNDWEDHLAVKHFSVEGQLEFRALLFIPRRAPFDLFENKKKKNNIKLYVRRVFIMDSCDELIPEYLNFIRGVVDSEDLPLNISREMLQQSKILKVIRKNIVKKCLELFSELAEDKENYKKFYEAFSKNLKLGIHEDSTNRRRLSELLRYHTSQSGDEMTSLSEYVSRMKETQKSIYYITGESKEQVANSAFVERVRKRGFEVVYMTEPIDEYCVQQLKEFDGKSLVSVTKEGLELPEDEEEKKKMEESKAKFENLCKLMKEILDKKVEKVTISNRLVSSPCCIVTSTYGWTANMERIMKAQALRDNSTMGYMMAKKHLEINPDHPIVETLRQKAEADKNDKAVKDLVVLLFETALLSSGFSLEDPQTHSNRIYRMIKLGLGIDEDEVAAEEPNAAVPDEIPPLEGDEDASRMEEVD

IC50 (Hsp90β)	IC50 (Hsp90α)	IC50 (HT29 cells)	binding affinity for Hsp90β (in words) (Hsp90β)	binding affinity for Hsp90α (in words) (Hsp90α)	Selectivity (Hsp90β)	selectivity for Hsp90β versus Hsp90α (Hsp90β)	Compound	IC50 (NCI-H1299 cells)	Erk5 total level [1]	Her-2 total level [1]	Hsp70 level [1]	survivin protein expression level (Hsp90α-dependent client) [1]	Akt protein level (Hsp90β-dependent client) ([1]; dose dependent)	CDK4 protein level (Hsp90β-dependent client) ([1]; dose dependent)
> 100 µM	> 100 µM						CC(C)c1cc(C(=O)N2Cc3ccccc3C2)c(O)c2c1C(=O)CCC2 [Compound 59b, 5-hydroxy-6-(isoindoline-2-carbonyl)-8-isopropyl-3,4-dihydronaphthalen-1(2H)-one]							
> 100 µM	> 100 µM		did not display good affinity	did not display good affinity			CC(C)c1cc(C(=O)N2Cc3ccccc3C2)c(O)c2c1C(=C(F)F)CC2 [Compound 45, (1-(difluoromethylene)-4-hydroxy-7-isopropyl-2,3-dihydro-1H-inden-5-yl)(isoindolin-2-yl)methanone]							
> 100 µM	> 100 µM	66.5 ± 1.35 µM	did not display good affinity	did not display good affinity			C=C1Cc2c(O)c(C(=O)N3Cc4ccccc4C3)cc(C(C)C)c2C1=O [Compound 46, 4-hydroxy-5-(isoindoline-2-carbonyl)-7-isopropyl-2-methylene-2,3-dihydro-1H-inden-1-one]	68.2 ± 1.2 µM						
0.34 ± 0.01 µM	2.42 ± 0.07 µM	58.3 ± 1.51 µM			7.1		CC(C)c1cc(C(=O)N2Cc3ccccc3C2)c(O)c2c1C(=O)C(F)C2 (stereo not shown) [Compound 42, 2-fluoro-4-hydroxy-5-(isoindoline-2-carbonyl)-7-isopropyl-2,3-di-hydro-1H-inden-1-one]	20.6 ± 0.28 µM						
0.27 ± 0.09 µM	> 100 µM	18.8 ± 2.6 µM		no measurable affinity	> 370	~ 370 fold	CC(C)c1cc(C(=O)N2Cc3ccccc3C2)c(O)c2ccoc12 [Compound 5, (4-Hydroxy-7-isopropylbenzofuran-5-yl)(isoindolin-2-yl) methanone]	17.5 ± 0.42 µM	decreased at higher concentrations	decreased at higher concentrations	appear to be induced	remained unaffected until higher concentrations	induced the degradation	induced the degradation
0.15 ± 0.04 µM	0.79 ± 0.14 µM	21.7 ± 2.6 µM	strong affinity	strong affinity			CC(C)c1cc(C(=O)N2Cc3ccccc3C2)c(O)c2c1C(=O)CC2 [Compound 29b, 4-Hydroxy-5-(isoindoline-2-carbonyl)-7-isopropyl-2,3-dihydro-1H-inden-1-one]	10 ± 3.28 µM						
1.86 ± 0.11 µM	> 100 µM	47.4 ± 2.94 µM			> 53		CC(C)c1cc(C(=O)N2Cc3ccccc3C2)c(O)c2c1C=CC2 [Compound 32b, (7-hydroxy-4-isopropyl-1H-inden-6-yl)(isoindolin-2-yl)methanone]	41.4 ± 1.2 µM						
0.45 ± 0.15 µM	2.22 ± 0.19 µM	93.7 ± 2.67 µM			4.9		CC(C)c1cc(C(=O)N2Cc3ccccc3C2)c(O)c2nc[nH]c12 [Compound 21, (4-Hydroxy-7-isopropyl-1H-benzo[d]imidazol-5-yl)(isoindolin-2-yl) methanone]	60 ± 10.5 µM						
> 100 µM	> 100 µM	62 ± 1.42 µM					CC(C)c1cc(C(=O)N2Cc3ccccc3C2)c(O)c2cc[nH]c12 [Compound 18, (4-hydroxy-7-isopropyl-1H-indol-5-yl)(isoindolin-2-yl)methanone]	> 100 µM						
> 100 µM	> 100 µM	> 100 µM					CC(C)c1cc(C(=O)N2Cc3ccccc3C2)c(O)c2[nH]nnc12 [Compound 20, (7-Hydroxy-4-isopropyl-1H-benzo[d][1,2,3]triazol-6-yl)(isoindolin-2-yl)methanone]	75 ± 21.4 µM						

Second part, the compound before the results:

Compound	IC50 (Hsp90β)	IC50 (Hsp90α)	IC50 (HT29 cells)	binding affinity for Hsp90β (in words) (Hsp90β)	binding affinity for Hsp90α (in words) (Hsp90α)	Selectivity (Hsp90β)	selectivity for Hsp90β versus Hsp90α (Hsp90β)	IC50 (NCI-H1299 cells)	Erk5 total level [1]	Her-2 total level [1]	Hsp70 level [1]	survivin protein expression level (Hsp90α-dependent client) [1]	Akt protein level (Hsp90β-dependent client) ([1]; dose dependent)	CDK4 protein level (Hsp90β-dependent client) ([1]; dose dependent)
CC(C)c1cc(C(=O)N2Cc3ccccc3C2)c(O)c2c1C(=NO)CC2 [Compound 51, (4-hydroxy-1-(hydroxyimino)-7-isopropyl-2,3-dihydro-1H-inden-5-yl)(isoindolin-2-yl)methanone]	> 100 µM	> 100 µM	51.2 ± 2.23 µM					33.7 ± 1.78 µM						
CC(C)c1cc(C(=O)N2Cc3ccccc3C2)c(O)c2c1CCC2 [Compound 31, (4-hydroxy-7-isopropyl-2,3-dihydro-1H-inden-5-yl)(isoindolin-2-yl)methanone]	5.23 ± 0.13 µM	> 100 µM	59.33 ± 0.18 µM	poor binding affinity		> 19.1		58.1 ± 0.34 µM						
CC1Cc2c(O)c(C(=O)N3Cc4ccccc4C3)cc(C(C)C)c2C1=O (stereo not shown) [Compound 40, 4-Hydroxy-5-(isoindoline-2-carbonyl)-7-isopropyl-2-methyl-2,3-di-hydro-1H-inden-1-one]	8.83 ± 1.48 µM	> 100 µM	60.2 ± 0.63 µM			>11		59 ± 1.78 µM						
CON=C1CCc2c(O)c(C(=O)N3Cc4ccccc4C3)cc(C(C)C)c21 [Compound 52, (4-hydroxy-7-isopropyl-1-(methoxyimino)-2,3-dihydro-1H-inden-5-yl)(isoindolin-2-yl)methanone]	> 100 µM	> 100 µM	51.2 ± 2.23 µM					86 ± 7.7 µM						
CC(C)c1cc(C(=O)N2Cc3ccccc3C2)c(O)c2c1CCC2=O [Compound 29a, 7-hydroxy-6-(isoindoline-2-carbonyl)-4-isopropyl-2,3-dihydro-1H-inden-1-one]	> 100 µM	> 100 µM	63.5 ± 1.69 µM	did not exhibit affinity	did not exhibit affinity			67.6 ± 4.13 µM						
CC(C)c1cc(C(=O)N2Cc3ccccc3C2)c(O)c2cn[nH]c12 [Compound 19, (4-Hydroxy-7-isopropyl-1H-indazol-5-yl)(isoindolin-2-yl) methanone]	> 100 µM	> 100 µM	> 100 µM					> 100 µM						
CC(C)c1cc(C(=O)N2Cc3ccccc3C2)c(O)c2c1C(=O)C(C)(C)C2 [Compound 41, 4-hydroxy-5-(isoindoline-2-carbonyl)-7-isopropyl-2,2-dimethyl-2,3-dihydro-1H-inden-1-one]	> 100 µM	> 100 µM	54.3 ± 1.32 µM	not tolerated				51.31 ± 0.15 µM						
CC(C)c1cc(C(=O)N2Cc3ccccc3C2)c(O)c2c1C(=O)C(F)(F)C2 [Compound 43, 2,2-difluoro-4-hydroxy-5-(isoindoline-2-carbonyl)-7-isopropyl-2,3-dihydro-1H-inden-1-one]	18.2 ± 1.3 µM	> 100 µM	> 100 µM	poor affinity		>5		> 100 µM						
CC(C)c1cc(C(=O)N2Cc3ccccc3C2)c(O)c2c1CCCC2=O [Compound 59a, 8-hydroxy-7-(isoindoline-2-carbonyl)-5-isopropyl-3,4-dihydronaphthalen-1(2H)-one]	> 100 µM	> 100 µM	51.2 ± 2.23 µM					83.3 ± 1.31 µM						
CC(C)c1cc(C(=O)N2Cc3ccccc3C2)c(O)c2c1C(=O)C=C2 [Compound 50, 4-hydroxy-5-(isoindoline-2-carbonyl)-7-isopropyl-1H-inden-1-one]	6.75 ± 0.01 µM	43.1 ± 11.5 µM	2.33 ± 0.48 µM					1.53 ± 0.16 µM						
CC(C)c1cc(C(=O)N2Cc3ccccc3C2)c(O)c2c1C(=O)C(C(F)(F)F)C2 (stereo not shown) [Compound 44, 4-Hydroxy-5-(isoindoline-2-carbonyl)-7-isopropyl-2-(trifluoromethyl)-2,3-dihydro-1H-inden-1-one]	19.6 ± 2.2 µM	> 100 µM	75.29 ± 0.66 µM			>5		57.8 ± 8.01 µM						
CC(C)c1cc(C(=O)N2Cc3ccccc3C2)c(O)c2c1CC=C2 [Compound 32a, (4-Hydroxy-7-isopropyl-1H-inden-5-yl)(isoindolin-2-yl)methanone]	8.29 ± 0.17 µM	> 100 µM	51.8 ± 2.18 µM			>12		46.1 ± 1.11 µM						
